Source: PubChem BioAssay (several laboratories)
Shown are actives, neighbours in structure and some others; about 1.7% of the full set was active somewhere.
CaV13 ICDI inh = Primary screen for inhibitors of IQ motif and Ca2+-dependent inactivation inhibitor domain binding in CACNA1D, Förster resonance energy transfer in living cells, …; HEK cells, CFP/YFP FRET ICDI-IQ, plate reader, 10 min; percent FRET-ratio fall versus neutral wells; inhibition, % at 12.3 µM; actives 0.098% (n = 340,000); AID 743397;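 active means mean replicate inhibition of at least 30% and at least 1% of replicates passing that level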;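 further: 0% = median of the neutral control wells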
SR-BI HDL uptake = blocks mouse SR-BI lipid uptake from DiI-HDL | ldlA[mSR-BI] CHO cells, DiI-HDL uptake fluorescence, 3 h | inhibition, % at 12.5 µM | actives 0.96% (n = 320,000);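 active means mean replicate inhibition of at least 70% and a set share of replicates each scoring 70 or more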;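 further: 0% = median of neutral control wells and 100% = median of positive control wells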
NTR1 ag = NTR1 (human) agonism; AID 493036; NTR1-U2OS beta-arrestin-GFP spot imaging, agonist mode; P30989; actives 0.17% (n = 330,000); activation, % at 20 µM;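 active means activation at or above 40% of the spot to cytoplasm intensity ratio, with at least 20 cells analyzed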;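 further: 0% = DMSO without peptide and 100% = 100 nM NTR1 peptide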
Target sequence (P30989 whole entry, looked up): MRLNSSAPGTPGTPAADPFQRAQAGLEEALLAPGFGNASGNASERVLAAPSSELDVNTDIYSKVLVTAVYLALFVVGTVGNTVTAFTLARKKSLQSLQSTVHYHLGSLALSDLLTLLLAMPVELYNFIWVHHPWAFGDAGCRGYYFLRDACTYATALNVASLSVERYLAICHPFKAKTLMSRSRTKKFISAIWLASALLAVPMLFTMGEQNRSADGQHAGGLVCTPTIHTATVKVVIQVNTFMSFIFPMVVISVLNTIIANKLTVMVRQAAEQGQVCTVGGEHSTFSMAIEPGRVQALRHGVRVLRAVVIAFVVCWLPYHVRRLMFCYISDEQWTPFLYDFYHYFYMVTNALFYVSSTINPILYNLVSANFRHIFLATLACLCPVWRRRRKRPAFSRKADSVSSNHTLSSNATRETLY
Vif inh = blocks HIV Vif function; AID 602346; actives 0.35% (n = 340,000); HEK293T cells, Vif self-association by quenched fluorescence, imaging, 24 h; inhibition, % at 7.49 µM; in the data active means inhibition above about 50%, passing the limit was not always enough
SR-BI uptake up = SR-BI HDL lipid transfer activation; CHO ldlA[mSR-BI] cells, DiI-HDL uptake fluorescence, 3 h; 100 = double the neutral-control signal; actives 0.096% (n = 320,000); activation, % at 12.5 µM;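 active means mean replicate activation of at least 60% and every replicate at or above 60%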;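 further: 0% = median plate neutral-control signal and 100% = twice that signal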
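Test system: SR-BI-overexpressing, LDLR-lacking CHO cells; Medium: Ham's F12 with 0.5% BSA, HEPES 25 mM, pH 7.4; Schedule: 3 h, 37 °C; Technique: bottom-read fluorescence, 550/595 nm.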
V-ATPase pHluor = yeast V-ATPase proton transport regulation by pHLuorin | actives 0.37% (n = 350,000) | S. cerevisiae, pHLuorin cytosolic pH fluorescence | response, % at 10 µM; in the data active means response mostly above about 7.3%, no sharp cut-off; inactive means mostly below about 5.4%; further: actives read high
DiI quencher = counter-screen for SR-BI lipid transfer inhibitors: DiI fluorescence quenchers | shares compounds with SR-BI HDL uptake | cell-free DiI-HDL fluorescence quenching, 30 min | AC50, µM (highest dose often 35 µM), for the others: at the highest dose activity change, negative = quenching | actives 20% (n = 470) | AID 540326;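 active means quenching, a falling signal, with AC50 below a set limit tied to the top valid dose, actives reach about 32 µM in these data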
NTR1 ag confirm = confirmation of agonists of human NTR1 | shares compounds with NTR1 ag | NTR1-U2OS beta-arrestin-GFP translocation imaging | activation, % at 20 µM | actives 38% (n = 480);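 active means mean activation at 20 µM of at least 40%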;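 further: 0% = DMSO without peptide and 100% = 100 nM NTR1 peptide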
Starred values were filed as active, the others as inactive; · = no result given.

SMILES | CaV13 ICDI inh | SR-BI HDL uptake | NTR1 ag | Vif inh | SR-BI uptake up | V-ATPase pHluor | others
CCCOC(=O)c1ccc(-[n+]2c(-c3ccccc3)cc(-c3ccccc3)cc2-c2ccccc2)cc1 | -5.2 | -9.8 | 40.0* | -10.8 | 9.8 | 2.2
O=[N+]([O-])c1ccc(N(CCO)CCO)c2c1no[n+]2[O-] | -5.6 | · | · | 60.5* | · | 3.1
Cc1ccc([C@@H]2C[C@H]3[C@@H](CN2S(=O)(=O)c2ccc(Cl)cc2)C(=O)C[C@@H](c2ccccc2F)N3S(=O)(=O)c2ccc(C)cc2)cc1 | -6.4 | · | · | 1.2 | · | -1.5
COC(=O)c1cn(Cc2ccc(F)cc2)c2ccccc12 | -6.0 | · | · | 4.3 | · | ·
O=C(N/N=C/c1c(O)n(Cc2ccccc2)c(=O)[nH]c1=O)c1ccncc1 | -15.4 | · | -0.9 | 1.7 | · | 3.9
CC1(C)NC(=O)[C@H]2CCCN21 | -6.3 | -28.6 | 1.5 | -5.6 | 28.6 | 0.0
CC/C(CC(c1ccccc1)c1c(O)c2ccccc2oc1=O)=N\NC(N)=S (stereo unspecified) | -4.8 | 80.4* | -1.1 | -0.1 | -80.4 | 0.7
C[C@@H]1CN([C@@H](C)CO)C(=O)CCCn2nncc2CO[C@@H]1CN(C)C(=O)Oc1ccccc1 | -2.9 | · | · | -2.8 | · | 6.5
c1ccc2c(c1)Sc1ccccc1N2CC1CN2CCC1CC2 (stereo unspecified) | -5.6 | -12.0 | 9.5 | 52.6* | 12.1 | -5.4
CCN(CC)c1ccc(N=Cc2c(O)n(-c3cc(OC)ccc3OC)c(=O)[nH]c2=O)cc1 | · | 91.0* | 0.6 | -14.4 | -90.9 | 2.6
COc1ccc(C(CC(C)=O)c2c(O)c3ccccc3oc2=O)cc1OC (stereo unspecified) | -5.4 | · | · | 6.3 | · | -2.0
C=C1C(=O)O[C@@H]2C[C@@H](C)[C@@H]3C4OC4C(=O)[C@@]3(C)[C@@H](O)[C@H]12 (stereo partly specified) | -6.4 | -16.1 | 13.5 | 41.0* | 16.1 | 3.1
O=C(C1CC(c2ccc(Cl)c(Cl)c2)=NO1)N1CCC2(CC1)OCCO2 (stereo unspecified) | · | -8.3 | 0.0 | -1.4 | 8.3 | -0.1
COc1ccc(NC(=O)C2C3CCC(O3)C2C(=O)O)c(OC)c1 (stereo unspecified) | -1.9 | 9.9 | 1.6 | 4.4 | -9.9 | -3.5 | DiI quencher=-8.2%
O=C(N/N=C/c1c(O)n(Cc2ccc(F)cc2)c(=O)[nH]c1=O)c1ccccc1 | -4.5 | 74.8* | 0.4 | 8.4 | -74.8 | -4.2
COC(=O)c1cn(C(=O)c2cccc3ccccc23)c2ccccc12 | -3.4 | 73.0* | 1.6 | -24.0 | -73.0 | -1.5 | DiI quencher=-1.7%
CN1CCN(c2ccc([N+](=O)[O-])c3no[n+]([O-])c23)CC1 | -6.7 | -21.7 | · | -1.2 | 21.7 | -3.1
O=C1NC(=O)C(=Cc2ccc(Sc3ccccc3)o2)C(=O)N1 | -14.6 | -16.6 | 49.1* | 0.6 | 16.6 | -0.5 | NTR1 ag confirm=89.5*
CCn1c(=O)cc(OCC(=O)N2CCN(Cc3ccc4c(c3)OCO4)CC2)c2ccccc21 | -5.3 | 34.2 | 1.7 | 67.1* | -34.2 | -5.1
COC(=O)C1CN(C#N)N(c2ccc(Cl)cc2)C12c1ccccc1-c1ccccc12 (stereo unspecified) | · | 127.4* | 7.8 | -0.9 | -127.4 | 1.9
O=c1[nH]c2ccccc2n1C1CCN(CCCC(c2ccc(F)cc2)c2ccc(F)cc2)CC1 | -5.7 | 13.2 | 43.3* | 23.8 | -13.2 | -4.2 | NTR1 ag confirm=14.4
O=C1CC(N2CCC(n3c(=O)[nH]c4ccccc43)CC2)C(=O)N1c1ccc(F)cc1 (stereo unspecified) | -6.7 | 8.8 | 0.0 | 16.3 | -8.8 | -0.1
O=C(Nc1ccc(F)cc1)OC1CN2CCC1CC2 (stereo unspecified) | -4.4 | -10.5 | 0.5 | 15.4 | 10.5 | -1.0
